ChEMBL document CHEMBL4414574, “Structure-Based Discovery and Development of a Series of Potent and Selective Bromodomain and Extra-Terminal Protein Inhibitors” (J Med Chem, 2019)
Calls of active or inactive are those of the source. The calls are words filed in the database; no cut-off is given here.

How the values were obtained:
MM1.S = experiment: Antiproliferative activity against human MM1S cells after 72 hrs by CCK8 or SRB assay; type: functional, cell-based
In short: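 IC50 against MM.1S cell proliferation was taken as the mean of three independent experiments, each run in triplicate, reported with SEM.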

[1] = target: T1, Bromodomain-containing protein 4 (Homo sapiens, UniProt O60885); experiment: Displacement of 5-FITC labelled (+)-JQ1 from His6-tagged human BRD4 bromodomain 1 expressed in Escherichia coli BL21(DE3) )-codon plus-RIL cells incubated for 4 hrs in dark condition by fluorescence anisotropy binding assay
[2] = target: Bromodomain-containing protein 2 (Homo sapiens) (UniProt P25440); experiment: Inhibition of BRD2 bromodomain 1 (unknown origin)
Chain of Bromodomain-containing protein 2 (Homo sapiens) (P25440 whole entry, looked up): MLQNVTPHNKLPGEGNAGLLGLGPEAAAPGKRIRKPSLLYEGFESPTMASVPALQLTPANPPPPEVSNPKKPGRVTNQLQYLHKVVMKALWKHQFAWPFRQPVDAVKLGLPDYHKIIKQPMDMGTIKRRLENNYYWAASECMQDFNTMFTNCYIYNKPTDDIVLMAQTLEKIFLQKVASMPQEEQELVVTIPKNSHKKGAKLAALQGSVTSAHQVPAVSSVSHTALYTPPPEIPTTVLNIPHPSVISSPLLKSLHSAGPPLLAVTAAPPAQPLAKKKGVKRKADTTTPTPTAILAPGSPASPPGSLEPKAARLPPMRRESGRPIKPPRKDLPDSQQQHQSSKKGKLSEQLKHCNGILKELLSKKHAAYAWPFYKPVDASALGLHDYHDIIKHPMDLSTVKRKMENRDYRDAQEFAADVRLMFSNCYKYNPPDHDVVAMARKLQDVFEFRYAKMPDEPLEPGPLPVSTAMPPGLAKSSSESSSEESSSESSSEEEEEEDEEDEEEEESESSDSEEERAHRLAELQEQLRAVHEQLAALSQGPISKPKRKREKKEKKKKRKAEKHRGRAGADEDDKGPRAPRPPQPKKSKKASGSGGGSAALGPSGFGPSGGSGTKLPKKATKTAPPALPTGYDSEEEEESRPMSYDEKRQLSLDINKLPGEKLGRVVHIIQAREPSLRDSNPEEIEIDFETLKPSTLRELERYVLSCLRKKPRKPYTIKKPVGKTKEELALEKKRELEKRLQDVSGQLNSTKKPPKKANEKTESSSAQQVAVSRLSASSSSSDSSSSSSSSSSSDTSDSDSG

[3] = target: Histone acetyltransferase p300 (Homo sapiens) (UniProt Q09472); experiment: Inhibition of EP300 (unknown origin) at 1 uM
Chain of Histone acetyltransferase p300 (Homo sapiens) (Q09472 whole entry): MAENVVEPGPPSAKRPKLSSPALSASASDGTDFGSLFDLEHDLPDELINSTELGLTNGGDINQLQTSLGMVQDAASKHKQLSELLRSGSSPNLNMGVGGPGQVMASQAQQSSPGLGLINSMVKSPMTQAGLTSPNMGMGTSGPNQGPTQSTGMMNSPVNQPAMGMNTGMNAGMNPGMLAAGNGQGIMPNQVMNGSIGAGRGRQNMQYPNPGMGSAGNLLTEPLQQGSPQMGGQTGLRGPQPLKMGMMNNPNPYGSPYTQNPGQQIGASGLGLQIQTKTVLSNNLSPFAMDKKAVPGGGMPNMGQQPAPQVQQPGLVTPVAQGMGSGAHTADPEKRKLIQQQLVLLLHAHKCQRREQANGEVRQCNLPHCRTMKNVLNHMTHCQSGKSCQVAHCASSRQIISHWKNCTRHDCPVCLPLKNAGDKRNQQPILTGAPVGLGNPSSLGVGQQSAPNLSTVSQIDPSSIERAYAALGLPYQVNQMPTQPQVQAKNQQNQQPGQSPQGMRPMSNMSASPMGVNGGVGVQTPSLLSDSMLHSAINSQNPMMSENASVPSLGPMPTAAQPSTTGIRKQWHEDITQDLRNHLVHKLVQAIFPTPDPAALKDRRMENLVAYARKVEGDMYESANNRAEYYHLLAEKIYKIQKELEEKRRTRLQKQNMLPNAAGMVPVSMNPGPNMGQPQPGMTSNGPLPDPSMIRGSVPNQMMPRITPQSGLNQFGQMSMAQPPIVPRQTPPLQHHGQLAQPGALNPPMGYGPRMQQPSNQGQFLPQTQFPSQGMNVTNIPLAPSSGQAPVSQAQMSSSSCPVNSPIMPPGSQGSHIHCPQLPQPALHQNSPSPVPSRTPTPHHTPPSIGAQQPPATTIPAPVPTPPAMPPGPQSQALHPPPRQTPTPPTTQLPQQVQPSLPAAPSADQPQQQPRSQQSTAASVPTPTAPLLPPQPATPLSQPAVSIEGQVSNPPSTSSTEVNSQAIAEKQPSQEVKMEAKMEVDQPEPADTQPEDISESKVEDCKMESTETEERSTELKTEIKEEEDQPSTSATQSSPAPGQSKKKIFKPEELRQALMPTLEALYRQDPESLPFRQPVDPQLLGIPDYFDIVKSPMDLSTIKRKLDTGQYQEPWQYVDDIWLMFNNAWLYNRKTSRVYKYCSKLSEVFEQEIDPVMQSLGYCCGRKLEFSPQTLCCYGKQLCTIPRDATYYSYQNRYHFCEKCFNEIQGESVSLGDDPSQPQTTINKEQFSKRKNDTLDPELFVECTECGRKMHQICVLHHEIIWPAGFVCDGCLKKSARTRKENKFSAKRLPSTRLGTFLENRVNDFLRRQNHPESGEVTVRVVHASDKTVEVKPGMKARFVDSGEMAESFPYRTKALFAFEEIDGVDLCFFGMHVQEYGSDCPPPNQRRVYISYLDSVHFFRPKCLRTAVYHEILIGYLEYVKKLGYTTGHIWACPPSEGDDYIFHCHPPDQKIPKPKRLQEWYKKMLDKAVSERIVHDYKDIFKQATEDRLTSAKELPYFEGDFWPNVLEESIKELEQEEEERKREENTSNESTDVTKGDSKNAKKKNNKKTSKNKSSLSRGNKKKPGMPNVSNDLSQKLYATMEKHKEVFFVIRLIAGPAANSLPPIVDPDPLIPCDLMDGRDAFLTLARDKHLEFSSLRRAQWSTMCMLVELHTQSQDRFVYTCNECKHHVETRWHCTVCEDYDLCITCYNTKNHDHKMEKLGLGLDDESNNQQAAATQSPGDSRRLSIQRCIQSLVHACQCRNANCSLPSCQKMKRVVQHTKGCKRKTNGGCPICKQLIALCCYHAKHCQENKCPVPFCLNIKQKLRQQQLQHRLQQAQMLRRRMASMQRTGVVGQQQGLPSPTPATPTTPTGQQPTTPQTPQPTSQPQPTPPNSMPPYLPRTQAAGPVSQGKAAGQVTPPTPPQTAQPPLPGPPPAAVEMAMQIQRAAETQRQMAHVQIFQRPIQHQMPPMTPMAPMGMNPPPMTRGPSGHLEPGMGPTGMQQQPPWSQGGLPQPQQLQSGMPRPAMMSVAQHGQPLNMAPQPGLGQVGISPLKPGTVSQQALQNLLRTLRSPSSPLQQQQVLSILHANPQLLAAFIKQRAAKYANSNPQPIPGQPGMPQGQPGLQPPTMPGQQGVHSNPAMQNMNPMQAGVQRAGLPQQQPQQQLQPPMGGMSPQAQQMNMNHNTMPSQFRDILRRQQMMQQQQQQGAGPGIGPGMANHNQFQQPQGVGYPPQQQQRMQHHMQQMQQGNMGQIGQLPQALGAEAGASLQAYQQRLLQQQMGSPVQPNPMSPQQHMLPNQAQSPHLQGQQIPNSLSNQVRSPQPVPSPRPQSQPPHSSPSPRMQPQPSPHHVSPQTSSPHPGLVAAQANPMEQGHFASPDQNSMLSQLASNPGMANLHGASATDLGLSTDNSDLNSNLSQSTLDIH
In short: (§1)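 Bromodomain binding panel (32 bromodomains) screened at 1 μM; primary binding read-out reported as percent of control, lower values meaning stronger binding.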

[4] = target: Bromodomain-containing protein 2 (Homo sapiens) (UniProt P25440); experiment: Inhibition of BRD2 bromodomain 2 (unknown origin); in short: as §1
[5] = target: T1, Bromodomain-containing protein 4; experiment: Inhibition of BRD4 bromodomain 2 (unknown origin)
[6] = target: T1, Bromodomain-containing protein 4; experiment: Inhibition of BRD4 bromodomain 1 (unknown origin)
In short: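 BRD4 BD1 (His6-tagged, E. coli BL21(DE3)-expressed, Ni-NTA purified) at 10 nM with 5 nM FITC-labelled (+)-JQ1 tracer; 50 mM HEPES pH 7.4, 150 mM NaCl, 0.5 mM CHAPS, DMSO 2‰ final; graded inhibitor; 4 h dark equilibration at room temperature; fluorescence anisotropy read (ex 485/em 530 nm). IC50 from two independent experiments in duplicate, mean ± SEM.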

NCI-H1299 = experiment: Antiproliferative activity against human NCI-H1299 cells after 72 hrs by CCK8 or SRB assay; type: functional, cell-based
HuTu80 = experiment: Antiproliferative activity against human HuTu 80 cells after 72 hrs by CCK8 or SRB assay; type: functional, cell-based
HT-29 = experiment: Antiproliferative activity against human HT-29 cells after 72 hrs by CCK8 or SRB assay; type: functional, cell-based
SK-OV-3 = experiment: Antiproliferative activity against human SKOV3 cells after 72 hrs by CCK8 or SRB assay; type: functional, cell-based
A549 = experiment: Antiproliferative activity against human A549 cells after 72 hrs by CCK8 or SRB assay; type: functional, cell-based
MDA-MB-436 = experiment: Antiproliferative activity against human MDA-MB-436 cells after 72 hrs by CCK8 or SRB assay; type: functional, cell-based
Hep 3B2 = experiment: Antiproliferative activity against human Hep3B cells after 72 hrs by CCK8 or SRB assay; type: functional, cell-based
KG-1 = experiment: Antiproliferative activity against human KG1 cells after 72 hrs by CCK8 or SRB assay; type: functional, cell-based
MV4-11 = experiment: Antiproliferative activity against human MV4-11 cells after 72 hrs by CCK8 or SRB assay; type: functional, cell-based
Homo sapiens = species on record: Homo sapiens; experiment: Antiproliferative activity against human TY82 cells after 72 hrs by CCK8 or SRB assay; type: functional, cell-based
BT-549 = experiment: Antiproliferative activity against human BT549 cells after 72 hrs by CCK8 or SRB assay; type: functional, cell-based
NCI-H522 = experiment: Antiproliferative activity against human NCI-H522 cells after 72 hrs by CCK8 or SRB assay; type: functional, cell-based
RKO = experiment: Antiproliferative activity against human RKO cells after 72 hrs by CCK8 or SRB assay; type: functional, cell-based
MDA-MB-468 = experiment: Antiproliferative activity against human MDA-MB-468 cells after 72 hrs by CCK8 or SRB assay; type: functional, cell-based
SW-620 = experiment: Antiproliferative activity against human SW620 cells after 72 hrs by CCK8 or SRB assay; type: functional, cell-based
AGS = experiment: Antiproliferative activity against human AGS cells after 72 hrs by CCK8 or SRB assay; type: functional, cell-based
[7] = AUC (0 to t) in ICR mouse at 10 mg/kg, po administered via gavage measured after 0.25 to 24 hrs by UPLC/MS analysis; type: ADME, organism-based; parameters: time 0.25-24 hr, dose 10 mg/kg, route oral; conditions: in vivo
In short: (§2)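 Male ICR mice were dosed orally in 1% DMSO/0.5% HPMC vehicle. Plasma (and brain, where stated) concentrations gave Tmax, Cmax, T1/2, AUC0-t and AUC0-inf.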

[8] = AUC (0 to infinity) in ICR mouse at 10 mg/kg, po administered via gavage measured after 0.25 to 24 hrs by UPLC/MS analysis; type: ADME, organism-based; parameters: dose 10 mg/kg, route oral, time infinity; conditions: in vivo; in short: as §2
[9] = Tmax in ICR mouse at 10 mg/kg, po administered via gavage measured after 0.25 to 24 hrs by UPLC/MS analysis; type: ADME, organism-based; conditions: in vivo
In short: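 Male ICR mice dosed orally (3, 10 or 100 mg/kg, per line) in 1% DMSO/0.5% HPMC vehicle; plasma drug levels measured.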

[10] = Cmax in ICR mouse at 10 mg/kg, po administered via gavage measured after 0.25 to 24 hrs by UPLC/MS analysis; type: ADME, organism-based; parameters: dose 10 mg/kg, route oral; conditions: in vivo
In short: (§3)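 Male ICR mice dosed orally in 1% DMSO/0.5% HPMC vehicle; plasma or brain drug levels used to derive Tmax, Cmax, AUC0-t, AUC0-inf and T1/2.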

[11] = Half life in ICR mouse at 10 mg/kg, po administered via gavage measured after 0.25 to 24 hrs by UPLC/MS analysis; type: ADME, organism-based; conditions: in vivo; in short: as §3

## Cc1ccc(-n2nc(C(=O)N3CCN(C)CC3)nc2-c2ccc3c(c2)N(C2CCCC2)[C@H](C)C(=O)N3C)c(C)c1
MM1.S
  IC50: 17.8 nM
[1]
  IC50: 4.5 nM

## Cc1ccc(-n2nc(C(=O)N3CCCN(C)CC3)nc2-c2ccc3c(c2)N(C2CCCC2)[C@H](C)C(=O)N3C)cc1
[2]
  inhibition activity call (active/inactive): Active
[3]
  inhibition: inactive
[4]
  inhibition: Active
[5]
  inhibition: Active
MM1.S
  IC50: 8 nM
[6]
  inhibition: Active

## Cc1ccc(-n2nc(C(=O)N3CCC4(CCOC4)CC3)nc2-c2ccc3c(c2)N(C2CCCC2)[C@H](C)C(=O)N3C)cc1
MM1.S
  IC50: 485 nM
[1]
  IC50: 7.9 nM

## Cc1ccc(-n2nc(C(=O)N3C[C@@H](N)C4(CC4)C3)nc2-c2ccc3c(c2)N(C2CCCC2)[C@H](C)C(=O)N3C)cc1
MM1.S
  IC50: 43.5 nM
[1]
  IC50: 6.1 nM

## Cc1ccc(-n2nc(C(=O)N3C4CCC3CN(C)C4)nc2-c2ccc3c(c2)N(C2CCCC2)[C@H](C)C(=O)N3C)cc1
[2]
  inhibition activity call (active/inactive): Active
[3]
  inhibition: inactive
[4]
  inhibition: Active
[5]
  inhibition: Active
MM1.S
  IC50: 7.9 nM
[1]
  IC50: 6.6 nM
[6]
  inhibition: Active

## C[C@@H]1C(=O)N(C)c2ccc(-c3nc(C(=O)N4CCN(C)CC4)nn3-c3ccc(Cl)cc3)cc2N1C1CCCC1
MM1.S
  IC50: 48.5 nM
[1]
  IC50: 6.8 nM

## Cc1ccc(-n2nc(C(=O)N3CCN(C4CC4)CC3)nc2-c2ccc3c(c2)N(C2CCCC2)[C@H](C)C(=O)N3C)cc1
MM1.S
  IC50: 87.5 nM
[1]
  IC50: 5.9 nM

## Cc1ccc(-n2nc(C(=O)N3CCN4CCCC4C3)nc2-c2ccc3c(c2)N(C2CCCC2)[C@H](C)C(=O)N3C)cc1 (stereo partly drawn)
[2]
  inhibition activity call (active/inactive): Active
[3]
  inhibition: inactive
[4]
  inhibition: Active
[5]
  inhibition: Active
MM1.S
  IC50: 6.4 nM
[1]
  IC50: 8.7 nM
[6]
  inhibition: Active

## CCN1CCN(C(=O)c2nc(-c3ccc4c(c3)N(C3CCCC3)[C@H](C)C(=O)N4C)n(-c3ccc(C)cc3)n2)CC1
MM1.S
  IC50: 25.1 nM
[1]
  IC50: 5.8 nM

## Cc1ccc(-n2nc(C(=O)N3CCN(C(C)C)CC3)nc2-c2ccc3c(c2)N(C2CCCC2)[C@H](C)C(=O)N3C)cc1
MM1.S
  IC50: 125 nM
[1]
  IC50: 4.8 nM

## Cc1ccc(-n2nc(C(=O)N3C[C@@H](NC(=O)OC(C)(C)C)C4(CC4)C3)nc2-c2ccc3c(c2)N(C2CCCC2)[C@H](C)C(=O)N3C)cc1
MM1.S
  IC50: 485 nM
[1]
  IC50: 9.6 nM

## Cc1ccc(-n2nc(C(=O)N3CC4CCC(C3)N4C)nc2-c2ccc3c(c2)N(C2CCCC2)[C@H](C)C(=O)N3C)cc1
[2]
  inhibition activity call (active/inactive): Active
[3]
  inhibition: inactive
[4]
  inhibition: Active
[5]
  inhibition: Active
MM1.S
  IC50: 10.1 nM
[1]
  IC50: 4.6 nM
[6]
  inhibition: Active

## Cc1onc(-c2ccccc2)c1-c1ccc2c(c1)N(C1CCCC1)[C@H](C)C(=O)N2C
[1]
  IC50: 100 nM

## Cc1ccc(-n2nnnc2-c2ccc3c(c2)N(C2CCCC2)C(C)C(=O)N3C)cc1 (stereo not drawn)
MM1.S
  IC50: 1230 nM
[1]
  IC50: 9.5 nM

## Cc1ccc(-n2nnnc2-c2ccc3c(c2)N(C2CC2)C(C)C(=O)N3C)cc1 (stereo not drawn)
MM1.S
  IC50: 47.7 nM
[1]
  IC50: 14.4 nM

## Cc1ccc(N2C(=O)CSC2c2ccc3c(c2)N(C2CC2)C(C)C(=O)N3C)cc1 (stereo not drawn)
[1]
  IC50: 142 nM

## Cc1sc2c(c1C)C(c1ccc(Cl)cc1)=N[C@@H](CC(=O)OC(C)(C)C)c1nnc(C)n1-2
NCI-H1299
  Activity: Active
HuTu80
  Activity: Active
HT-29
  Activity: Active
SK-OV-3
  Activity: Active
A549
  Activity: Active
MDA-MB-436
  Activity: Active
Hep 3B2
  Activity: Active
KG-1
  Activity: Active
MV4-11
  Activity: Active
Homo sapiens
  Activity: Active
BT-549
  Activity: Active
NCI-H522
  Activity: Active
RKO
  Activity: Active
MDA-MB-468
  Activity: Active
SW-620
  Activity: Active
AGS
  Activity: Active

## C[C@@H]1C(=O)N(C)c2ccc(-c3nc(C(=O)N4CCN(C)CC4)nn3-c3ccccc3)cc2N1C1CCCC1
MM1.S
  IC50: 60.1 nM
[1]
  IC50: 7.1 nM

## Cc1ccc(-n2nc(C(=O)N3CCC4(CCCC4)CC3)nc2-c2ccc3c(c2)N(C2CCCC2)[C@H](C)C(=O)N3C)cc1
MM1.S
  IC50: 2400 nM
[1]
  IC50: 27.2 nM

## Cc1ccc(-n2nc(C(=O)N(C)CCN(C)C)nc2-c2ccc3c(c2)N(C2CCCC2)[C@H](C)C(=O)N3C)cc1
[2]
  inhibition activity call (active/inactive): Active
[3]
  inhibition: inactive
[4]
  inhibition: Active
[5]
  inhibition: Active
MM1.S
  IC50: 16.2 nM
[1]
  IC50: 7 nM
[6]
  inhibition: Active

## Cc1ccc(-n2nc(C(=O)N3CCN(C)CC3)nc2-c2ccc3c(c2)N(C2CCCC2)[C@H](C)C(=O)N3C)cc1F
[7]
  AUC(0-t): 8150 ng·h/mL
[8]
  AUC(0-inf): 8360 ng·h/mL
[2]
  inhibition activity call (active/inactive): Active
[9]
  Tmax: 18 min
[3]
  inhibition: inactive
[4]
  inhibition: Active
[10]
  Cmax: 4970 ng/mL
[5]
  inhibition: Active
MM1.S
  IC50: 13 nM
[1]
  IC50: 4.2 nM
[11]
  half-life: 90 min
[6]
  inhibition: Active
